{"data": "Assay results gathered from unrelated publications", "read-out": "cell growth or viability"}
{"Structure (SMILES)": "Cc1cc2c(C(N)=O)cccc2n1-c1nc2c(c(NCc3cccnc3)n1)CCCN2", "cell line": "RPMI-8226", "assay": "ATP luminescence", "setting": "72 h", "IC50": "2000 nM"}
{"Structure (SMILES)": "O=C(O)c1ccc(NCc2cccc(O)c2)cc1", "cell line": "NCI-H69", "assay": "resazurin", "setting": "72 h", "IC50": "> 100000 nM"}
{"Structure (SMILES)": "CC(C)(C)c1cnc(CSc2cnc(NC(=O)C3CCN(C(=O)CCCCCN4Cc5cc6c(cc5C4)C(=O)N(C4CCC(=O)NC4=O)C6=O)CC3)s2)o1 (centres unmarked)", "cell line": "TC-71", "assay": "MTT", "setting": "72 h", "IC50": "4.71 nM"}
{"Structure (SMILES)": "COc1ccc(CNc2ccc(C(=O)O)cc2)cc1", "cell line": "NCI-H69", "assay": "resazurin", "setting": "72 h", "IC50": "> 100000 nM"}
{"Structure (SMILES)": "CC(C)(C)c1cnc(CSc2cnc(NC(=O)C3CCN(C(=O)CCCCCCN4Cc5cc6c(cc5C4)C(=O)N(C4CCC(=O)NC4=O)C6=O)CC3)s2)o1 (centres unmarked)", "cell line": "TC-71", "assay": "MTT", "setting": "72 h", "IC50": "9.58 nM"}
{"Structure (SMILES)": "O=C(O)c1ccc(NCc2ccccc2)cc1", "cell line": "NCI-H69", "assay": "resazurin", "setting": "72 h", "IC50": "> 100000 nM"}
{"Structure (SMILES)": "CONC(=O)Cc1c(C)n(-c2nc3c(c(NCc4ccccc4)n2)CCCN3)c2ccccc12", "cell line": "RPMI-8226", "assay": "ATP luminescence", "setting": "72 h", "IC50": "8000 nM"}
{"Structure (SMILES)": "COc1ccc(CNc2ccc(C(=O)O)cc2)cc1OC", "cell line": "NCI-H69", "assay": "resazurin", "setting": "72 h", "IC50": "> 100000 nM"}
{"Structure (SMILES)": "Cc1cc2c(C(N)=O)cccc2n1-c1nc2c(c(NCc3cccc(O)c3)n1)CCCN2", "cell line": "RPMI-8226", "assay": "ATP luminescence", "setting": "72 h", "IC50": "300 nM"}
{"Structure (SMILES)": "O=C(O)c1ccc(NCc2cccc(C(F)(F)F)c2)cc1", "cell line": "NCI-H69", "assay": "resazurin", "setting": "72 h", "IC50": "> 100000 nM"}
{"Structure (SMILES)": "Cc1cc2c(C(N)=O)nccc2n1-c1nc2c(c(NCc3ccccc3)n1)CCCN2", "cell line": "RPMI-8226", "assay": "ATP luminescence", "setting": "72 h", "IC50": "4900 nM"}
{"Structure (SMILES)": "CC(C)(C)c1cnc(CSc2cnc(NC(=O)C3CCN(C(=O)CCOCCCN4Cc5cc6c(cc5C4)C(=O)N(C4CCC(=O)NC4=O)C6=O)CC3)s2)o1 (centres unmarked)", "cell line": "TC-71", "assay": "MTT", "setting": "72 h", "IC50": "16.9 nM"}
{"Structure (SMILES)": "O=C1CCCC2=C1C(c1c(C(=O)O)[nH]c3ccccc13)c1c(ccc3ccccc13)O2 (centres unmarked)", "cell line": "3T3-L1", "assay": "MTT", "setting": "72 h", "IC50": "24.1 µg/mL"}
{"Structure (SMILES)": "Cc1cc2c(C(N)=O)cncc2n1-c1nc2c(c(NCc3ccccc3)n1)CCCN2", "cell line": "RPMI-8226", "assay": "ATP luminescence", "setting": "72 h", "IC50": "2900 nM"}
{"Structure (SMILES)": "CC(C)(C)c1cnc(CSc2cnc(NC(=O)C3CCN(C(=O)CCCCN4Cc5cc6c(cc5C4)C(=O)N(C4CCC(=O)NC4=O)C6=O)CC3)s2)o1 (centres unmarked)", "cell line": "TC-71", "assay": "MTT", "setting": "72 h", "IC50": "13 nM"}
{"Structure (SMILES)": "Cc1cc2c(C(N)=O)cccc2n1-c1nc2c(c(NCc3ccccn3)n1)CCCN2", "cell line": "RPMI-8226", "assay": "ATP luminescence", "setting": "72 h", "IC50": "1400 nM"}
{"Structure (SMILES)": "CC(C)(C)c1cnc(CSc2cnc(NC(=O)C3CCN(C(=O)CCCCCCCCCCCN4Cc5cc6c(cc5C4)C(=O)N(C4CCC(=O)NC4=O)C6=O)CC3)s2)o1 (centres unmarked)", "cell line": "TC-71", "assay": "MTT", "setting": "72 h", "IC50": "79.9 nM"}
{"Structure (SMILES)": "COc1cccc2c1C(=O)c1c(O)c3c(c(O)c1C2=O)C[C@@](O)(C(=O)CO)C[C@@H]3O[C@H]1C[C@H](N)[C@H](O)[C@H](C)O1", "cell line": "ACHN", "assay": "MTT", "setting": "24 h", "IC50": "36100 nM"}
{"Structure (SMILES)": "CC(C)(C)c1cnc(CSc2cnc(NC(=O)C3CCN(C(=O)CCCCCCCCCCN4Cc5cc6c(cc5C4)C(=O)N(C4CCC(=O)NC4=O)C6=O)CC3)s2)o1 (centres unmarked)", "cell line": "TC-71", "assay": "MTT", "setting": "72 h", "IC50": "71.8 nM"}
{"Structure (SMILES)": "COc1cc(CNc2ccc(C(=O)O)cc2)ccc1O", "cell line": "NCI-H69", "assay": "resazurin", "setting": "72 h", "IC50": "> 100000 nM"}
